Paper PMC10938640 (Chemistry & biodiversity, 2023)
“Also recorded” adds a separate entry of the source.

Legend:
[1] = tested on: MCF-10A mammary epithelial cell line; experiment: Differential Nuclear Staining; format: cell-based, human; conditions: MCF-10A, 72 h exposure, DNS assay
[2] = tested on: CEM acute lymphoblastic leukemia cell line; experiment: Differential Nuclear Staining; format: cell-based, human
Method in brief: (§1)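 Cells grown in RPMI-1640 with 10% heat-inactivated FBS and penicillin/streptomycin at 37 °C, 5% CO2, then seeded at 10,000/well and left overnight. Test compound given at […] for 48 h, with untreated, 1% v/v DMSO and 1 mM H2O2 controls, at least three technical replicates. Hoechst plus PI (1 μg/mL final) added for the last 2 h. Wells imaged at 4X, live/dead percentages scored, and CC50 derived by linear interpolation.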

[3] = Solubility in the cytotoxicity experiment; format: physicochemical; conditions: could not be examined at concentrations higher than 1 μM; crystals formed
[4] = tested on: MDA-MB-231 triple-negative breast cancer cell line; experiment: Differential Nuclear Staining; format: cell-based, human
[5] = tested on: Jurkat acute T cell leukemia cell line; experiment: Differential Nuclear Staining; format: cell-based, human; conditions: 48 h exposure, DNS assay
Method in brief: as §1

[6] = Differential Nuclear Staining; format: cell-based, human; conditions: human, MCF-10A mammary epithelial cells
[7] = tested on: Jurkat cells; experiment: Annexin V-FITC/PI apoptosis assay; format: cell-based, human; conditions: 24 h, CC50 (4.36 μM) and 2x CC50 (8.72 μM), vs vehicle control
[8] = tested on: Jurkat cells; experiment: Reactive oxygen species; format: cell-based, human; conditions: 18 h, CC50 (4.36 μM) and 2x CC50 (8.72 μM) of 6h, H2O2 positive control, vs DMSO
[9] = tested on: Jurkat cells; experiment: Cell cycle distribution analysis, NIM-DAPI; format: cell-based, human; conditions: 72 h
[10] = tested on: Jurkat cells; experiment: Mitochondrial depolarization assay, MitoProbe JC-1; format: cell-based, human; conditions: 5 h; for Cells with depolarized mitochondria: solvent 20.9%
[11] = MDA-MB-231, 72 h exposure, DNS assay
[12] = 6h at CC25 (2.18 μM) and CC50 (4.36 μM), vs DMSO

| Structure (SMILES) | CC50 at 72 h [6] [µM] | CC50 ([2]; Homo sapiens, 48 h) [µM] | CC50 ([4]; Homo sapiens, MDA-MB-231, 72 h) [µM] | CC50 ([5]; Homo sapiens, 48 h) [µM] | other results |
| --- | --- | --- | --- | --- | --- |
| O=C1Nc2ccccc2C1=Cc1cn(-c2ccccc2)nc1-c1ccccc1 [Compound 6a] | – | – | – | – | CC50 [1]: > 1 µM; CC50 ([2]; CEM, 48 h exposure, DNS assay): > 1 µM; Solubility (result in words) [3]: poor solubility; CC50 [4, 11]: > 1 µM; CC50 [5]: > 1 µM |
| Cc1ccc(-c2nn(-c3ccccc3)cc2C=C2C(=O)Nc3ccccc32)cc1 [Compound 6b, 3-((1-Phenyl-3-(p-tolyl)-1H-pyrazol-4-yl)methylene)indolin-2-one] | > 1 | > 1 | > 1 | > 1 | Solubility (result in words) [3]: poor solubility |
| O=C1Nc2ccccc2C1=Cc1cn(-c2ccccc2)nc1-c1ccc([N+](=O)[O-])cc1 [Compound 6c, 3-((3-(4-Nitrophenyl)-1-phenyl-1H-pyrazol-4-yl)methylene)indolin-2-one] | > 20 | > 20 | > 20 | > 20 | – |
| COc1ccc(-c2nn(-c3ccccc3)cc2C=C2C(=O)Nc3ccccc32)cc1 [Compound 6d, 3-((3-(4-Methoxyphenyl)-1-phenyl-1H-pyrazol-4-yl)methylene)indolin-2-one] | > 1 | > 1 | > 1 | > 1 | Solubility (result in words) [3]: poor solubility |
| O=C1Nc2ccccc2C1=Cc1cn(-c2ccccc2)nc1-c1ccc(Cl)cc1 [Compound 6e, 3-((3-(4-Chlorophenyl)-1-phenyl-1H-pyrazol-4-yl)methylene)indolin-2-one] | > 20 | > 20 | > 20 | > 20 | – |
| O=C1Nc2ccccc2C1=Cc1cn(-c2ccccc2)nc1-c1cc2ccccc2oc1=O [Compound 6f, 3-((3-(2-Oxo-2H-chromen-3-yl)-1-phenyl-1H-pyrazol-4-yl)methylene)indolin-2-one] | > 20 | > 20 | > 20 | > 20 | – |
| Cc1ccc2c(c1)C(=Cc1cn(-c3ccccc3)nc1-c1ccccc1)C(=O)N2 [Compound 6g, 3-((1,3-diphenyl-1H-pyrazol-4-yl)methylene)-5-methylindolin-2-one] | 13 ± 0.49 | > 20 | > 20 | > 20 | – |
| Cc1ccc(-c2nn(-c3ccccc3)cc2C=C2C(=O)Nc3ccc(C)cc32)cc1 [Compound 6h, 5-methyl-3-((3-(1-phenyl)-3-(p-tolyl)-1H-pyrazol-4-yl)methylene)indolin-2-one] | – | – | – | – | CC50 [1]: 14.8 ± 1.48 µM; Phosphatidylserine (PS) externalization / apoptosis [7]: induces a significant amount of PS externalization in a dose-response trend; also recorded: induced significant PS externalization; CC50 ([2]; CEM, 48 h exposure, DNS assay): 7.14 ± 0.92 µM; ROS overproduction/accumulation [8]: does not activate ROS overproduction and/or accumulation; also recorded: does not cause ROS accumulation; DNA fragmentation (sub G0/G1) [9, 12]: moderate but significant increase in DNA fragmentation (sub G0/G1); also recorded: significant increase in DNA fragmentation (sub G0/G1; A); G0/G1 phase subpopulation [9, 12]: significant cell cycle arrest was seen in the G0/G1 subpopulation; also recorded: cell cycle arrest in the G0/G1 diploid phase; G2/M (tetraploid) phase subpopulation [9, 12]: small but also significant reduction in the G2/M (tetraploid) phase; also recorded: significant decrease in G2/M; CC50 [4, 11]: > 20 µM; CC50 [5]: 4.36 ± 0.2 µM; Mitochondrial depolarization (result in words) ([10]; CC50 and 2x CC50): does not cause mitochondrial depolarization; also recorded: No significant increase in cells with depolarized mitochondria; Cells with depolarized mitochondria ([10]; at 2x CC50, untreated 13.2%): 18.7%; Cells with depolarized mitochondria ([10]; at CC50, untreated 13.2%): 18.3% |
| COc1ccc(-c2nn(-c3ccccc3)cc2C=C2C(=O)Nc3ccc(C)cc32)cc1 [Compound 6i, 3-((3-(4-methoxyphenyl)-1-phenyl-1H-pyrazol-4-yl)methylene)-5-methylindolin-2-one] | 9.37 ± 0.42 | > 20 | > 20 | > 20 | – |
| Cc1ccc2c(c1)C(=Cc1cn(-c3ccccc3)nc1-c1ccc(Cl)cc1)C(=O)N2 [Compound 6j, 3-((3-(4-chlorophenyl)-1-phenyl-1H-pyrazol-4-yl)methylene)-5-methylindolin-2-one] | 8.59 ± 0.31 | 7.66 ± 0.19 | > 20 | – | – |
| Cc1ccc2c(c1)C(=Cc1cn(-c3ccccc3)nc1-c1cc3ccccc3oc1=O)C(=O)N2 [Compound 6k, 5-methyl-3-((3-(2-oxo-2H-chromen-3-yl)-1-phenyl-1H-pyrazol-4-yl)methylene)indolin-2-one] | > 20 | > 20 | > 20 | > 20 | – |
| OO [Compound H2O2, H2O2, reference compound] | – | – | – | – | ROS overproduction/accumulation [8]: displayed the highest amount of accumulated ROS; DNA fragmentation (sub G0/G1) [9, 12]: moderate but significant increase in DNA fragmentation (sub G0/G1) |
| COc1cc([C@@H]2c3cc4c(cc3[C@@H](O[C@@H]3O[C@@H]5CO[C@@H](C)O[C@H]5[C@H](O)[C@H]3O)[C@H]3COC(=O)[C@H]23)OCO4)cc(OC)c1O [etoposide, reference compound] | – | – | – | – | DNA fragmentation (sub G0/G1) [9, 12]: moderate but significant increase in DNA fragmentation (sub G0/G1); S hyperdiploid phase subpopulation ([9]; control): significant arrest in the S hyperdiploid phase |
